According to ChEMBL document CHEMBL1255290, “Characterization of a novel human immunodeficiency virus type 1 protease inhibitor, A-790742” (Antimicrob Agents Chemother, 2008):

What was measured:
[1] = test system: Human immunodeficiency virus 1; experiment: Antiviral activity against HIV1 isolate 9 infected in human MT4 cells obtained from protease inhibitor-resistant patient harboring protease L10I, I15I/V, K20R, L33F, E35D, M36I, N37D, R41K, K43I, M46I, I54V, I62V, L63P, A71T, I72T, V82A, I84V, L90M, I93L mutation derived from viral passages with Lopinavir assessed as reduction in viral cytopathogenicity treated 1 hr post infection measured 5 days …; assay type: functional
[2] = test system: Human immunodeficiency virus 1; experiment: Antiviral activity against HIV1 isolate 10 infected in human MT4 cells obtained from protease inhibitor-resistant patient harboring protease L10I, I13V, K20R, L33F, E35D, M36I, N37D, I54L, Q58E, I62V, L63P, A71V, V82A, I84V, L90M mutation derived from viral passages with Lopinavir assessed as reduction in viral cytopathogenicity treated 1 hr post infection measured 5 days post infection by MTT …; assay type: functional
[3] = test system: Human immunodeficiency virus 1; experiment: Antiviral activity against HIV1 isolate 11 infected in human MT4 cells obtained from protease inhibitor-resistant patient harboring protease L10I, I15V, K20R, E21Q, E35D, M36I, N37D, R41K, M46L, I54V, I62V, L63P, A71V, T74D, P79A, V82T, I84V, I85V, L90M, I93L mutation derived from viral passages with Lopinavir assessed as reduction in viral cytopathogenicity treated 1 hr post infection measured …; assay type: functional
[4] = test system: Human immunodeficiency virus 1; experiment: Antiviral activity against HIV1 isolate 13 infected in human MT4 cells obtained from protease inhibitor-resistant patient harboring protease L10I, K14R, L33F, E34Q, R41K, K45R, M46I, I50V, K55R, L63P, A71V, G73T, V77I, V82A, L90M, I93L mutation derived from viral passages with Lopinavir assessed as reduction in viral cytopathogenicity treated 1 hr post infection measured 5 days post infection by …; assay type: functional
[5] = test system: Human immunodeficiency virus 1; experiment: (§1) Antiviral activity against HIV1 pNL4-3 infected in human MT4 cells derived from 5 viral passages with 12 nM A-790742 harboring protease I84V mutation assessed as reduction in viral cytopathogenicity treated 1 hr post infection measured 5 days post infection by MTT assay relative to wild type HIV1 pNL4-3; assay type: functional
In short: (§2)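 Selection: MT-4 cells infected with parental pNL4-3 or RF (MOI 0.003, 2 h), then passaged under rising selecting drug whenever supernatant p24 (ELISA) exceeded 10 ng/ml. Passage viruses titred by TCID50 (Spearman-Karber). Assay: 10^6 MT-4 cells infected at MOI 0.003 for 1 h, washed, and seeded at 10^4 cells/well with eight serial dilutions, triplicate, 0.5% DMSO final. Day-5 MTT read-out; EC50 fold-change versus parental wild type.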

[6] = test system: Human immunodeficiency virus 1; experiment: as §1, with “from 7” for “from 5”, “with 32” for “with 12”; assay type: functional
In short: as §2

[7] = test system: Human immunodeficiency virus 1; experiment: as §1, with “from 8” for “from 5”, “with 50” for “with 12”, “protease V82V/L,” for “protease”; assay type: functional
In short: as §2

[8] = test system: Human immunodeficiency virus 1; experiment: as §1, with “from 9” for “from 5”, “with 80” for “with 12”, “protease V82V/L and” for “protease”; assay type: functional
In short: as §2

[9] = test system: Human immunodeficiency virus 1; experiment: as §1, with “from 18” for “from 5”, “with 900” for “with 12”, “protease L33F, K45I, A71A/V, V77V/I, V82L,” for “protease”; assay type: functional
In short: as §2

[10] = test system: Human immunodeficiency virus 1; experiment: Antiviral activity against HIV1 RF infected in human MT4 cells derived from 6 viral passages with 16 nM A-790742 harboring wild-type protease assessed as reduction in viral cytopathogenicity treated 1 hr post infection measured 5 days post infection by MTT assay relative to wild type HIV1 RF; assay type: functional
In short: as §2

[11] = test system: Human immunodeficiency virus 1; experiment: as §1, with “HIV1 RF” for “HIV1 pNL4-3”, “from 10” for “from 5”, “with 160” for “with 12”, “protease A71V, V82G” for “protease I84V”; assay type: functional
In short: as §2

[12] = test system: Human immunodeficiency virus 1; experiment: as §1, with “HIV1 RF” for “HIV1 pNL4-3”, “from 13” for “from 5”, “with 340” for “with 12”, “protease M46I, L63P, A71V, V82G” for “protease I84V”; assay type: functional
In short: as §2

[13] = test system: Human immunodeficiency virus 1; experiment: as §1, with “HIV1 RF” for “HIV1 pNL4-3”, “from 15” for “from 5”, “with 500” for “with 12”, “protease M46I, L63P, A71V, V82G” for “protease I84V”; assay type: functional
In short: as §2

[14] = test system: Human immunodeficiency virus 1; experiment: (§3) Antiviral activity against HIV1 P9 infected in human MT4 cells derived from viral passages with A-790742 harboring protease V82V/L and I84V mutation assessed as reduction in viral cytopathogenicity treated 1 hr post infection measured 5 days post infection by MTT assay relative to wild type HIV1 pNL4-3; assay type: functional
In short: (§4)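 For the assay, 10⁶ MT-4 cells were infected at MOI 0.003, washed after 1 h, and plated at 10⁴ cells/well with eight serial compound dilutions in triplicate (0.5% DMSO final). MTT cytopathic read-out at day 5; EC50 from dose-response fitting.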

[15] = test system: Human immunodeficiency virus 1; experiment: as §3, with “P15” for “P9”, “L33L/F, K45I, V82L,” for “V82V/L”; assay type: functional
In short: as §4

[16] = test system: Human immunodeficiency virus 1; experiment: as §3, with “P21” for “P9”, “L23I, L33F, K45I, A71A/V, V77I, V82L,” for “V82V/L”; assay type: functional
In short: as §4

[17] = test system: Human immunodeficiency virus 1; experiment: as §3, with “P13” for “P9”, “M46I, L63P, A71V,” for “V82V/L”, “V82G” for “I84V”, “RF” for “pNL4-3”; assay type: functional
In short: as §4

[18] = test system: Human immunodeficiency virus 1; experiment: Antiviral activity against HIV1 clone1 infected in HEK293 cells harboring A-790742-selected protease I84V mutation assessed as reduction in viral replication by luciferase reporter gene assay relative to wild type HIV1 pNL4-3; assay type: functional
In short: (§5)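 Single-cycle assay: HEK-293 cells were cotransfected with luciferase-reporter HIV-1 protease clones plus a VSV-G expression vector. After 4 h, cells were replated at 2 × 10⁴/well over serial inhibitor dilutions in triplicate. Pseudovirus collected at 48 h infected fresh HEK-293 (10⁴/well). Luciferase read 48 h later gave % inhibition versus untreated and EC50. Fold change against WT pNL4-3-Luc (clones 1-4) or RF-Luc (clone 5) is the mean of three experiments.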

[19] = test system: Human immunodeficiency virus 1; experiment: Antiviral activity against HIV1 clone2 infected in HEK293 cells harboring A-790742-selected protease V82L mutation assessed as reduction in viral replication by luciferase reporter gene assay relative to wild type HIV1 pNL4-3; assay type: functional
In short: as §5

[20] = test system: Human immunodeficiency virus 1; experiment: Antiviral activity against HIV1 clone4 infected in HEK293 cells harboring A-790742-selected protease L33F, A71V, G73S, V77I, V82L, and I84V mutation assessed as reduction in viral replication by luciferase reporter gene assay relative to wild type HIV1 pNL4-3; assay type: functional
In short: as §5

[21] = test system: Human immunodeficiency virus 1; experiment: Antiviral activity against HIV1 clone5 infected in HEK293 cells harboring A-790742-selected protease L63P, A71V, and V82G mutation assessed as reduction in viral replication by luciferase reporter gene assay relative to wild type HIV1 RF; assay type: functional
In short: as §5

[22] = test system: Human immunodeficiency virus 1; experiment: Antiviral activity against wild-type HIV1 RF infected in human MT4 cells assessed as reduction in viral cytopathogenicity treated 1 hr post infection measured 5 days post infection in absence of human serum by MTT assay; assay type: functional, organism-based; settings: Human immunodeficiency virus 1, RF
In short: as §4

[23] = test system: Human immunodeficiency virus 1; experiment: (§6) Antiviral activity against HIV1 A17 infected in human MT4 cells harboring protease L10F, V32I, M46I, I47V, Q58E, and I84V mutation derived from viral passages with Lopinavir assessed as reduction in viral cytopathogenicity treated 1 hr post infection measured 5 days post infection by MTT assay; assay type: functional, organism-based; settings: Human immunodeficiency virus 1, A17, MT4
In short: as §4

[24] = test system: Human immunodeficiency virus 1; experiment: Antiviral activity against HIV1 B26 infected in human MT4 cells harboring protease L33F, K45I, M46I, I50V, I54V, A71V, and V82F mutation derived from viral passages with Lopinavir assessed as reduction in viral cytopathogenicity treated 1 hr post infection measured 5 days post infection by MTT assay; assay type: functional, organism-based; settings: Human immunodeficiency virus 1, B26, MT4
In short: as §4

[25] = test system: Human immunodeficiency virus 1; experiment: as §6, with “P25” for “A17”, “L10F, G16E,” for “L10F,”, “I47A, H69Y, I84V,” for “I47V, Q58E,”, “T91S” for “I84V”; assay type: functional, organism-based; settings: Human immunodeficiency virus 1, P25, MT4
In short: as §4

[26] = test system: Human immunodeficiency virus 1; experiment: Antiviral activity against HIV1 isolate 3 infected in human MT4 cells obtained from protease inhibitor-resistant patient harboring protease L10I, E35D, N37D, […], I54V, L63P, A71V, T74P, I84V, L90M, I93L mutation derived from viral passages with Lopinavir assessed as reduction in viral cytopathogenicity treated 1 hr post infection measured 5 days post infection by MTT assay relative to wild type …; assay type: functional
[27] = test system: Human immunodeficiency virus 1; experiment: Antiviral activity against HIV1 isolate 4 infected in human MT4 cells obtained from protease inhibitor-resistant patient harboring protease N37T, M46I, Q58E, I64V, T74K, V77I, V82F, L90M mutation derived from viral passages with Lopinavir assessed as reduction in viral cytopathogenicity treated 1 hr post infection measured 5 days post infection by MTT assay relative to wild type HIV1 pNL4-3; assay type: functional
[28] = test system: Human immunodeficiency virus 1; experiment: Antiviral activity against HIV1 isolate 5 infected in human MT4 cells obtained from protease inhibitor-resistant patient harboring protease L10F, I15V, M46I, L63P, A71V, I72L, V82T, I84V, I85V, L90M mutation derived from viral passages with Lopinavir assessed as reduction in viral cytopathogenicity treated 1 hr post infection measured 5 days post infection by MTT assay relative to wild type HIV1 …; assay type: functional

## COC(=O)N[C@H](C(=O)N[C@H](Cc1ccc(-c2ccccn2)cc1)C[C@H](O)[C@H](Cc1ccccc1)NC(=O)[C@@H](N1CCN(Cc2cccc(C(C)(C)O)n2)C1=O)C(C)(C)C)C(C)(C)C
[1]
  Ratio EC50: 6
[2]
  Ratio EC50: 10
[3]
  Ratio EC50: 11
[4]
  Ratio EC50: 2
[5]
  Ratio EC50: 4
[6]
  Ratio EC50: 10.7
[7]
  Ratio EC50: 16.7
[8]
  Ratio EC50: 26.7
[9]
  Ratio EC50: 300
[10]
  Ratio EC50: 3.2
[11]
  Ratio EC50: 32
[12]
  Ratio EC50: 68
[13]
  Ratio EC50: 100
[14]
  Ratio EC50: 13
[15]
  Ratio EC50: 29
[16]
  Ratio EC50: >2500
[17]
  Ratio EC50: 72
[18]
  Ratio EC50: 2
[19]
  Ratio EC50: 22
[20]
  Ratio EC50: 158
[21]
  Ratio EC50: 72
[22]
  EC50: 5 nM
[23]
  EC50: 10 nM
[24]
  EC50: 22 nM
[25]
  EC50: 45 nM
[26]
  Ratio EC50: 33
[27]
  Ratio EC50: 1
[28]
  Ratio EC50: 2
